# T cruzi HTS – intracellular Trypanosoma cruzi inhibition | 22,000 tested, 4.9% active | AID 651903 | activity score (inhibition), % at 5.01 µM | intracellular Trypanosoma cruzi in host cells, plate reader; in the data active means activity score above about 55%; inconclusive means no clear call, values can overlap the other calls;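 further: parasites and compound incubated about four days before reading; 0% = median of neutral control wells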
# INS-1E rescue – preserves ATP levels in cytokine-treated INS-1E cells. INS-1E cytokine-induced death, ATP luminescence, 48 h; normalised: neutral wells 0, positive control 100. protection from cytokine-induced ATP loss, % at 10 µM. 20,000 tested, 0.1% active;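 active means mean replicate protection from cytokine-induced ATP loss at least 50% and at least 75% of replicates each reaching 50%; inconclusive means meets only one of the two criteria, mean or replicate share; inactive means fails both the mean and replicate share criteria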
#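 Test system: INS-1E rat cells | Quantity: 8000 cells per well | Medium: Phenol-red-free RPMI with 5% fetal bovine serum | Reagent: Cytokine cocktail of IFN-γ, TNF-α and IL-1β | Doses: One compound concentration, pin transfer | Timing: 48 h co-treatment, 10 min post-lysis read | Technique: Luminescent ATP assay (CellTiter-Glo)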
# A1 apoptosis 2 – A1 inhibition read as caspase activation; 24,000 tested, under 10 active; AID 2465; MEF A1-2A-BIM cells, caspase-Glo luminescence, 3 h; percent of clofoctol response, DMSO zero; caspase activation, % (concentration not given with the values); in the data active means caspase activation above about 5.9%; inconclusive means no clear call, values can overlap the other calls; inactive means below about 2.2%
#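 Evaluation: Caspase-3/7 activity from luminescence increase | Assay system: A1-2A-BIM mouse embryonic fibroblasts | Quantity: 2500 MEF cells/well | Medium: RPMI-1640 plus 10% FBS | Detection: Caspase-Glo 3/7 luminescence, 1 h at room temperature | Dosing: 50 nL compound per well, pinned | Timing: Cells settled overnight, compound exposure 3 h at 37 °C, 5% CO2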
# Numbers without * were called inactive; u = inconclusive; x = not tested or not shown. Only a selection was taken, and hits are over-represented in it overall.
SMILES,T cruzi HTS,INS-1E rescue,A1 apoptosis 2
COC(=O)CCCCCCC(=O)N/N=C/c1ccc(N(C)C)cc1,1,5,1
C[C@@H]1CN([C@H](C)CO)C(=O)Cc2cc(N(C)C)ccc2O[C@@H]1CN(C)Cc1ccc(C(=O)Nc2ccccc2N)cc1,63*,-14,0
C[C@H]1CN([C@@H](C)CO)C(=O)Cc2cc(NC(=O)Cc3cn(C)c4ccccc34)ccc2O[C@H]1CN(C)Cc1ccc(Cl)c(Cl)c1,60*,-1,0
O=C(CCCCC(=O)N/N=C/c1ccccc1C(=O)O)NO,-19,9,x
C[C@H](CO)N1C[C@H](C)[C@H](CN(C)Cc2ccc(C(=O)Nc3ccccc3N)cc2)Oc2c(NC(=O)Nc3ccc(F)cc3)cccc2C1=O,51,-8,-2
COc1cc(/C=N/NC(=O)c2cccc(C(=O)NO)c2)c([N+](=O)[O-])cc1OC,-5,0,x
C[C@H](CO)N1C[C@H](C)[C@@H](CN(C)CC2CCCCC2)Oc2ccc(NC(=O)Nc3ccc(F)cc3)cc2CC1=O,x,x,0
O=C(NCc1ccccc1)C1=C[C@@H](c2cccs2)C[C@@H](OCCCCO)O1,x,x,1
COc1cccc(OC)c1/C=N/NC(=O)CCCCCC(=O)NO,x,x,-1
N#Cc1ccc(/C=N/NC(=O)c2ccc(C(=O)NO)cc2)cc1,2,10,x
C[C@@H]1CN([C@@H](C)CO)C(=O)Cc2cc(NC(=O)Nc3ccc(C(F)(F)F)cc3)ccc2O[C@H]1CN(C)Cc1ccc(-c2ccccc2)cc1,x,x,0
C[C@H]1CN([C@@H](C)CO)C(=O)c2cccc(NC(=O)c3ccncc3)c2O[C@H]1CN(C)C(=O)Nc1ccc(F)cc1,64*,7,x
COc1ccc(S(=O)(=O)Nc2ccc3c(c2)C(=O)N([C@@H](C)CO)C[C@H](C)[C@@H](CN(C)C(=O)Nc2ccc(C(F)(F)F)cc2)OCCCC[C@@H](C)O3)cc1,x,x,-1
O=C(N=NC=C1C=CN(O)C=C1)c1ccccc1O,-5,-35,-1
C[C@H]1CN([C@@H](C)CO)C(=O)Cc2cc(NC(=O)Cc3cn(C)c4ccccc34)ccc2O[C@H]1CN(C)Cc1ccc(-c2ccccc2)cc1,43,-38,-1
COc1ccc(/C=N/NC(=O)CCCCCC(=O)Nc2ccccc2O)cc1OC,-3,11,x
C[C@@H]1CN([C@@H](C)CO)C(=O)c2cc(NC(=O)Cc3ccccc3)ccc2O[C@@H]1CN(C)Cc1ccc(C(F)(F)F)cc1,0,x,0
C[C@H](CO)N1C[C@H](C)[C@H](CN(C)Cc2ccc(Oc3ccccc3)cc2)Oc2c(NC(=O)c3ccc(-c4nccs4)cc3)cccc2C1=O,86*,-70,x
COCCCNC(=O)[C@@]1(Cc2ccccc2I)c2ccccc2C(=O)N(Cc2ccccc2OC)[C@H]1c1ccc(CO)cc1,x,x,0
COC(=O)CCCCCCC(=O)N/N=C/[C@H](O)[C@@H](O)[C@H](O)[C@H](O)CO,-14,5,0
C[C@H](CO)N1C[C@H](C)[C@H](CN(C)Cc2ccc(C(=O)Nc3ccccc3N)cc2)Oc2ccc(NC(=O)CCC(F)(F)F)cc2CC1=O,53,29,0
COc1ccc(CN(C)C[C@H]2Oc3ccc(NS(=O)(=O)c4ccc(Cl)cc4)cc3CC(=O)N([C@H](C)CO)C[C@H]2C)cc1,71*,-5,-1
CC(C)(C)NC(=O)C(OC(=O)c1ccccc1)c1cccs1 (stereo not drawn),x,x,0
COc1ccc(NC(=O)Nc2cccc3c2O[C@@H](CN(C)Cc2ccc(Oc4ccccc4)cc2)[C@@H](C)CN([C@H](C)CO)C3=O)cc1,63*,-48,-2
O=C(O)CCCCCCC(=O)N/N=C/c1cc(Br)cc(Br)c1O,-9,29,1
SMILES,T cruzi HTS,INS-1E rescue,A1 apoptosis 2
C[C@@H]1CN([C@H](C)CO)C(=O)CCCn2nncc2CO[C@H]1CN(C)S(=O)(=O)c1ccc(-c2ccccc2)cc1,-4,2,1
Cc1noc(C)c1S(=O)(=O)Nc1ccc2c(c1)C(=O)N([C@H](C)CO)C[C@@H](C)[C@H](CN(C)C(=O)Nc1ccc(C(F)(F)F)cc1)OCCCC[C@@H](C)O2,x,x,-1
C[C@@H]1CN([C@@H](C)CO)C(=O)c2cccc(NC(=O)c3nc4ccccc4s3)c2O[C@H]1CN(C)Cc1ccc(C(=O)Nc2ccccc2N)cc1,70*,19,x
COC(=O)CCCCCCC(=O)N/N=C/c1c(F)c(F)c(F)c(F)c1F,-11,17,x
C[C@H]1CN([C@@H](C)CO)C(=O)Cc2cc(NC(=O)Nc3ccccc3)ccc2O[C@H]1CN(C)Cc1ccc(Oc2ccccc2)cc1,-4,-16,x
Cc1ccc(S(=O)(=O)N(C)C[C@@H]2Oc3ccc(NC(=O)Nc4ccc(C(F)(F)F)cc4)cc3CC(=O)N([C@@H](C)CO)C[C@@H]2C)cc1,u,-57,x
C[C@@H]1CN([C@@H](C)CO)C(=O)c2cccc(NC(=O)Nc3ccc(F)cc3)c2O[C@H]1CN(C)Cc1ccc(C(=O)Nc2ccccc2N)cc1,73*,2,x
Cc1ccc(S(=O)(=O)N(C)C[C@H]2Oc3ccc(NC(=O)Nc4ccc(C(F)(F)F)cc4)cc3CC(=O)N([C@@H](C)CO)C[C@H]2C)cc1,58*,-36,1
COc1ccc(/C=N/NC(=O)c2cccc(C(=O)NO)c2)cc1OC,-3,5,x
C[C@H](CO)N1C[C@H](C)[C@H](CN(C)S(=O)(=O)c2ccccc2)Oc2ccc(NS(=O)(=O)c3ccc(F)cc3)cc2C1=O,58*,-5,-1
C[C@H]1CN([C@@H](C)CO)C(=O)c2cc(NC(=O)NC3CCCCC3)ccc2O[C@@H]1CN(C)Cc1ccc2c(c1)OCO2,-5,-8,1
C#CCOc1ccc(/C=N/NC(=O)c2ccccn2)cc1,-30,-16,-11
COc1cc(CO)ccc1OC(C)=O,x,x,1
Cc1ccc(S(=O)(=O)N(C)C[C@H]2Oc3ccc(NS(=O)(=O)c4ccc(F)cc4)cc3CC(=O)N([C@H](C)CO)C[C@H]2C)cc1,63*,-4,1
C[C@@H]1CN([C@H](C)CO)C(=O)c2cc(NS(=O)(=O)c3ccccc3)ccc2O[C@@H]1CN(C)Cc1ccc(-c2ccccc2)cc1,66*,-28,-2
C[C@@H]1CCCCO[C@@H](CN(C)Cc2ccc(C(=O)Nc3ccccc3N)cc2)[C@@H](C)CN([C@H](C)CO)C(=O)c2cc(NC(=O)Nc3ccc(F)cc3)ccc2O1,9,-3,x
O=C(CCCCC(=O)N/N=C/c1ccc2ccccc2c1)NO,18,73*,0
C[C@@H]1CN([C@@H](C)CO)C(=O)c2cc(NS(=O)(=O)c3ccc(F)cc3)ccc2O[C@H]1CN(C)Cc1ccc(C(=O)Nc2ccccc2N)cc1,57*,-5,2
O=C(O)CCCCCCC(=O)N/N=C/c1ccccc1Cl,-17,13,x

# Screens deposited in PubChem BioAssay by Broad Institute.
